Results: ChEMBL document CHEMBL1128573, “Synthesis and in vitro evaluation of 4-substituted N-(1,1-dimethylethyl)-3-oxo-4-androstene-17 beta-carboxamides as 5 alpha-reductase inhibitors and antiandrogens” (J Med Chem, 1995)

Tests used:
[1] = molecular target: T1, 3-oxo-5-alpha-steroid 4-dehydrogenase 2 (Homo sapiens, UniProt P31213); experiment: In vitro inhibition of human Steroid 5-alpha-reductase type 2 in transfected SW-13 cells using [3H]- delta4-Androstenedione as substrate; type: cell-based
T1 sequence (P31213 whole entry): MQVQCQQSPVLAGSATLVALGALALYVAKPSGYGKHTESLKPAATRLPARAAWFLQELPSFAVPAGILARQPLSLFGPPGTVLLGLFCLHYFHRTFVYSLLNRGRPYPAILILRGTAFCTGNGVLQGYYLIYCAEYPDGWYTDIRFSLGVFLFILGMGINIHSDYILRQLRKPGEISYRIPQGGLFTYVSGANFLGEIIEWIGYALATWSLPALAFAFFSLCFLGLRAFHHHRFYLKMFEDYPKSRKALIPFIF
Procedure, shortened: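 Homogenate of SW-13 cells transfected with human type II cDNA was the enzyme source. Compounds in ethanol were diluted in 50 mM Tris-HCl pH 7.5 with 20% glycerol and 1 mM EDTA. They were screened at 1 and 0.1 μM; those giving ≥50% inhibition at 1 μM were run at 12 concentrations, 0.1–1000 nM. Reactions used [3H]androstenedione and 500 μM NADPH for 60 min at 37 °C. Steroids were ether-extracted and TLC-separated, and androstanedione radioactivity was expressed as % of control.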

[2] = In vitro inhibition of 5-alpha-dihydrotestosterone stimulated shionogi cell proliferation; NA is not active; type: functional, Mus musculus
Procedure, shortened: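 Shionogi mouse mammary carcinoma clone SEM-107 (passage 23), plated at 17400 cells/mL in MEM with 2% charcoal-treated FCS. Grown 13 days with medium changed every 3–4 days. Methanol-fixed, DNA content measured. IC50 by weighted iterative nonlinear least-squares regression; means ± SEM.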

[3] = molecular target: T2, 3-oxo-5-alpha-steroid 4-dehydrogenase 1 (Homo sapiens, UniProt P18405); experiment: In vitro inhibition of human tSteroid 5-alpha-reductase type I in transfected 293 cells using [3H]- delta4-Androstenedione as substrate.; type: cell-based, HEK293
T2 sequence (P18405 whole entry): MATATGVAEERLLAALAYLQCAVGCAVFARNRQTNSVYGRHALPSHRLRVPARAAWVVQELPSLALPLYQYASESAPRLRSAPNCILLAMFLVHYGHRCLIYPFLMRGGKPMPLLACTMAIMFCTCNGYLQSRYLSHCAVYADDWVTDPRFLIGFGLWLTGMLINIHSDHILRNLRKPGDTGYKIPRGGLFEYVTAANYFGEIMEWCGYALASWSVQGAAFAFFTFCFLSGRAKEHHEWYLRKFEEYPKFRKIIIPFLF
Procedure, shortened: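 Homogenate of 293 cells transfected with human type 1 cDNA was the enzyme source. Compounds in ethanol were diluted in 50 mM Tris-HCl pH 7.5 with 20% glycerol and 1 mM EDTA. Screening was at 1 and 0.1 μM, with 12-point IC50 curves (0.1–1000 nM) for actives. Reactions used [3H]androstenedione and 500 μM NADPH for 60 min at 37 °C, followed by ether extraction, TLC and counting of androstanedione as % of control.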

[4] = In vitro inhibition of 5-alpha-dihydrotestosterone stimulated shionogi cell proliferation.; type: functional; conditions: Mus musculus
Procedure, shortened: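 Androgen-sensitive Shionogi mouse mammary carcinoma clone SEM-107 (passage 23) plated at 17400 cells/mL in MEM with 2% dextran-charcoal-treated FCS. Cells grew 13 days with medium changes every 3–4 days, then were methanol-fixed. DNA content was measured, and IC50 was fitted by weighted iterative nonlinear least squares.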

[5] = molecular target: T1, 3-oxo-5-alpha-steroid 4-dehydrogenase 2; experiment: In vitro inhibition of human Steroid 5-alpha-reductase type 2 in transfected SW-13 cells using [3H]- delta4-Androstenedione as substrate; NA is not active; type: cell-based
Procedure, shortened: (§1)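 Homogenate of SW-13 cells transfected with human type II cDNA. Compounds diluted in 50 mM Tris-HCl pH 7.5, 20% glycerol, 1 mM EDTA, first screened at 1 and 0.1 μM. Those reaching 50% inhibition at 1 μM were run at 12 levels, 0.1–1000 nM. Incubated with 5 nM [3H]androstenedione and 500 μM NADPH, 60 min, 37 °C. Ether extraction, TLC, androstanedione radioactivity as % of control.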

[6] = molecular target: T2, 3-oxo-5-alpha-steroid 4-dehydrogenase 1; experiment: In vitro inhibition of human Steroid 5-alpha-reductase type I in transfected 293 cells using [3H]- delta4-Androstenedione as substrate; NA is not active; type: cell-based; conditions: hek293
Procedure, shortened: as §1, with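 “of 293” for “of SW-13”, “type 1” for “type II”, “with 1” for “with 5”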

[7] = molecular target: T2, 3-oxo-5-alpha-steroid 4-dehydrogenase 1; experiment: In vitro inhibition of human Steroid 5-alpha-reductase type I in transfected 293 cells using [3H]- delta4-Androstenedione as substrate; type: cell-based, HEK293
Procedure, shortened: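 Homogenate of 293 cells transfected with human type 1 5α-reductase cDNA was used as enzyme. Compounds were dissolved in ethanol and diluted in 50 mM Tris-HCl pH 7.5 with 20% glycerol and 1 mM EDTA. They were screened at 1 and 0.1 μM; those giving ≥50% inhibition at 1 μM were tested at 12 concentrations from 0.1 to 1000 nM. Incubation used [3H]androstenedione and 500 μM NADPH for 60 min at 37 °C, followed by ether extraction, TLC, and counting of androstanedione as % of control.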

Structure (SMILES)	IC50 [1]	IC50 [2]	IC50 [3]	IC50 [4]	IC50 [5]	IC50 [6]	IC50 [7]
[3H]C1CC2=CC(=O)CC[C@]2(C)[C@H]2CC[C@]3(C)C(=O)CC[C@H]3[C@H]12 (stereo partly specified)	0.0839 µM	Not Active	2.7 µM				
CC(C)(C)NC(=O)[C@H]1CCC2C3CCC4=C(S)C(=O)CC[C@]4(C)C3CC[C@@]21C (stereo partly specified)	0.437 µM		0.709 µM	0.279 µM			
CC(C)(C)NC(=O)[C@H]1CCC2C3CCC4=C(Br)C(=O)CC[C@]4(C)C3CC[C@@]21C (stereo partly specified)	0.387 µM		0.981 µM	0.184 µM			
CC(C)(O)C(=O)Nc1ccc([N+](=O)[O-])c(C(F)(F)F)c1 [HYDROXYFLUTAMIDE]				0.117 µM	Not Active	Not Active	
CC(C)(C)NC(=O)[C@H]1CC[C@H]2[C@@H]3CC[C@H]4NC(=O)C=C[C@]4(C)[C@H]3CC[C@]12C [FINASTERIDE]	0.00847 µM	Not Active					0.218 µM
CC(C)(C)NC(=O)[C@H]1CCC2C3CCC4=C(Cl)C(=O)CC[C@]4(C)C3CC[C@@]21C (stereo partly specified)	0.192 µM		> 1 µM	0.17 µM			
CC(C)(C)NC(=O)[C@H]1CCC2C3CCC4=C(O)C(=O)CC[C@]4(C)C3CC[C@@]21C (stereo partly specified)	0.172 µM		> 1 µM	0.242 µM			
